Experimental data taken from ChEMBL document CHEMBL2331413, “Novel in vivo active anti-malarials based on a hydroxy-ethyl-amine scaffold” (Bioorg Med Chem Lett, 2013).

Columns and labels:
Plasmodium falciparum [1] = assay: Antimalarial activity against chloroquine-resistant Plasmodium falciparum K1 infected in RBC by [3H]hypoxanthine incorporation assay in presence of 0.5 % albumax; type: functional, organism-based
Plasmodium falciparum [2] = assay: Antimalarial activity against chloroquine-sensitive Plasmodium falciparum NF54 infected in RBC after 48 hrs by [3H]hypoxanthine incorporation assay in presence of 0.5 % albumax; type: functional, organism-based
[3] = Metabolic stability in mouse liver microsomes; type: ADME, Microsome; conditions: read-out: Stability
Summary of the method: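 In vitro metabolic stability was measured with a mouse liver microsomal preparation and expressed as intrinsic clearance in µl/(min mg).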

Plasmodium falciparum [4] = assay: Antimalarial activity against chloroquine-sensitive Plasmodium falciparum NF54 infected in RBC after 72 hrs by [3H]hypoxanthine incorporation assay in presence of 0.5 % albumax; type: functional, organism-based
Plasmodium falciparum [5] = assay: Antimalarial activity against chloroquine-sensitive Plasmodium falciparum NF54 infected in RBC after 72 hrs by [3H]hypoxanthine incorporation assay in presence of 50 % serum; type: functional, organism-based
Plasmodium falciparum [6] = assay: Antimalarial activity against chloroquine-sensitive Plasmodium falciparum NF54 infected in RBC after 24 hrs by [3H]hypoxanthine incorporation assay in presence of 0.5 % albumax; type: functional, organism-based
Plasmodium falciparum [7] = assay: Antimalarial activity against chloroquine-resistant Plasmodium falciparum K1 infected in RBC by [3H]hypoxanthine incorporation assay in presence of 50 % serum; type: functional, organism-based
Plasmodium berghei = assay: Antimalarial activity against GFP-transfected Plasmodium berghei ANKA in mouse blood assessed as inhibition of schizont maturation compound incubated for 16 hrs followed by 8 hrs of [3H]hypoxanthine incorporation; type: functional, organism-based

IC50 (Plasmodium falciparum [2]) [nM]	microsomal CLint [3] [µL/min/mg]	IC50 (Plasmodium falciparum [4]) [nM]	IC50 (Plasmodium falciparum [5]) [nM]	IC50 (Plasmodium falciparum [6]) [nM]	IC50 (Plasmodium berghei) [nM]	Compound	IC50 (Plasmodium falciparum [1]) [nM]	IC50 (Plasmodium falciparum [7]) [nM]
–	–	98	102	–	–	C[C@@H](NC[C@@H](O)[C@H](Cc1ccccc1)NC(=O)c1cccc(C(=O)N2CCN(C)CC2)c1)c1ccccc1	–	–
–	–	11	48	–	–	CCCN(CCC)C(=O)c1cccc(C(=O)N[C@@H](Cc2ccccc2)[C@H](O)CN[C@H](C)C2CCCCC2)c1	–	–
–	–	> 500	> 500	–	–	CCCN(CCC)C(=O)c1cccc(C(=O)N[C@@H](Cc2ccccc2)[C@H](O)CNC2CCN(C)CC2)c1	–	–
–	–	203	125	–	–	CC(NC[C@@H](O)[C@H](Cc1ccccc1)NC(=O)c1ccc(N2CCN(C)CC2)cc1)c1ccc(O)c(CN2CCCCC2)c1 (stereo partly specified)	–	–
–	–	3.8	13	–	–	C[C@@H](NC[C@@H](O)[C@H](Cc1ccccc1)NC(=O)c1cccc(C(=O)N2CCCCCC2)c1)c1ccccc1	–	–
–	908	98	138	–	–	C[C@@H](NC[C@@H](O)[C@H](Cc1ccccc1)NC(=O)c1cccc(S(=O)(=O)N2CCN(C)CC2)c1)c1ccccc1	–	–
–	–	81	75	–	–	CN1CCN(c2ccc(C(=O)N[C@@H](Cc3ccccc3)[C@H](O)CNC3CCCC3)cc2)CC1	–	–
–	–	324	466	–	–	CCCN(CCC)C(=O)c1cccc(C(=O)N[C@@H](Cc2ccccc2)[C@H](O)CN[C@@H](C)C2CCCCC2)c1	–	–
–	–	4.9	9.3	–	–	C[C@@H](NC[C@@H](O)[C@H](Cc1ccccc1)NC(=O)c1cccc(C(=O)N2CCCC2)c1)c1ccccc1	–	–
305	–	357	> 500	380	–	CCN(CC)Cc1cc(C(=O)N[C@@H](Cc2ccccc2)[C@H](O)CN[C@H](C)c2ccccc2)ccc1O	–	–
–	860	0.9	1.3	> 500	> 500	C[C@@H](NC[C@@H](O)[C@H](Cc1ccccc1)NC(=O)c1ccc(C(=O)N2CCCCC2)cc1)c1ccccc1	–	–
–	–	261	386	–	–	C[C@@H](NC[C@@H](O)[C@H](Cc1ccccc1)NC(=O)c1ccc(O)c(CN2CCCC2)c1)c1ccccc1	–	–
–	–	190	300	–	–	CC1CN(c2ccc(C(=O)N[C@@H](Cc3ccccc3)[C@H](O)CN[C@H](C)c3ccccc3)cc2)CCN1 (stereo partly specified)	–	–
314	–	333	167	408	–	CCN(CC)Cc1cc(CNC[C@@H](O)[C@H](Cc2ccccc2)NC(=O)c2ccc(N3CCN(C)CC3)cc2)ccc1O	–	–
–	75	0.6	< 0.6	> 500	> 500	C[C@@H](NC[C@@H](O)[C@H](Cc1ccccc1)NC(=O)c1ccc(C(=O)N2CCN(C)CC2)cc1)c1ccccc1	–	–
83	–	118	334	151	> 500	CCCN(CCC)Cc1cc(C(=O)N[C@@H](Cc2ccccc2)[C@H](O)CN[C@H](C)c2ccccc2)ccc1O	–	–
–	–	78	150	–	–	CCCN(CCC)C(=O)c1cccc(C(=O)N[C@@H](Cc2ccccc2)[C@H](O)CNC(C)C)c1	–	–
75	–	89	62	90	–	CCCN(CCC)Cc1cc(C(C)NC[C@@H](O)[C@H](Cc2ccccc2)NC(=O)c2ccc(N3CCN(C)CC3)cc2)ccc1O (stereo partly specified)	–	–
< 7.8	–	4.9	5.9	235	> 500	C[C@@H](NC[C@@H](O)[C@H](Cc1ccccc1)NC(=O)c1cccc(O)c1CN1CCCCC1)c1ccccc1	–	–
–	–	> 500	> 500	–	–	CN1CCN(c2ccc(C(=O)N[C@@H](Cc3ccccc3)C(F)(F)CNC3CCCC3)cc2)CC1	–	–
–	> 1250	1.6	6.5	> 500	> 500	CCCN(CCC)C(=O)c1ccc(C(=O)N[C@@H](Cc2ccccc2)[C@H](O)CN[C@H](C)c2ccccc2)cc1	–	–
–	–	16	34	–	–	CCCN(CCC)C(=O)c1cccc(C(=O)N[C@@H](Cc2ccccc2)[C@H](O)CNC2CCOCC2)c1	–	–
–	–	21	39	–	–	C[C@@H](NC[C@@H](O)[C@H](Cc1ccccc1)NC(=O)c1ccc(N2CCN(Cc3ccccc3)CC2)cc1)c1ccccc1	–	–
> 500	–	> 500	295	> 500	–	CN1CCN(c2ccc(C(=O)N[C@@H](Cc3ccccc3)[C@H](O)CNCc3ccc(O)c(CN4CCCC4)c3)cc2)CC1	–	–
–	–	> 500	> 500	–	–	CC(C)C[C@H](NC(=O)c1ccc(N2CCN(C)CC2)cc1)[C@H](O)CNC1CCCC1	–	–

Further lines, the compound ahead of its results:

Compound	IC50 (Plasmodium falciparum [2]) [nM]	microsomal CLint [3] [µL/min/mg]	IC50 (Plasmodium falciparum [4]) [nM]	IC50 (Plasmodium falciparum [5]) [nM]	IC50 (Plasmodium falciparum [6]) [nM]	IC50 (Plasmodium berghei) [nM]	IC50 (Plasmodium falciparum [1]) [nM]	IC50 (Plasmodium falciparum [7]) [nM]
C[C@@H](NC[C@@H](O)[C@H](Cc1ccccc1)NC(=O)c1ccc(N(C)C2CCN(C)CC2)cc1)c1ccccc1	< 7.8	71	4.4	14	> 500	–	7.1	–
CCCN(CCC)C(=O)c1cccc(C(=O)N[C@@H](Cc2ccccc2)[C@H](O)CNC2CCCC2)c1	–	–	7.1	–	–	–	12	36
C[C@@H](NC[C@@H](O)[C@H](Cc1ccccc1)NC(=O)c1ccc(Nc2ccc(O)c(CN3CCCC3)c2)cc1)c1ccccc1	< 7.8	–	17	4.9	174	–	< 7.8	< 7.8
CCN(CC)Cc1ccc(Nc2ccc(C(=O)N[C@@H](Cc3ccccc3)[C@H](O)CN[C@H](C)c3ccccc3)cc2)cc1O	15	–	< 7.8	9	65	–	–	–
CCCN(CCC)C(=O)c1ccccc1C(=O)N[C@@H](Cc1ccccc1)[C@H](O)CN[C@H](C)c1ccccc1	–	–	> 500	> 500	–	–	–	–
C[C@@H](NC[C@@H](O)[C@H](Cc1ccccc1)NC(=O)c1ccc(NC2CCN(C)CC2)cc1)c1ccccc1	< 7.8	76	4	12	> 500	–	7	16
CCCN(CCC)C(=O)c1cccc(C(=O)N[C@@H](Cc2ccccc2)[C@H](O)CNC(C)(C)c2ccc(OC)cc2)c1	–	–	13	44	–	–	–	–
CCCN(CCC)Cc1cc(Nc2ccc(C(=O)N[C@@H](Cc3ccccc3)[C@H](O)CN[C@H](C)c3ccccc3)cc2)ccc1O	11	–	9.4	13	77	–	11	< 7.8
CCCN(CCC)C(=O)c1cccc(C(=O)N[C@@H](Cc2ccccc2)[C@H](O)CNC(C)(C)c2cccc(F)c2)c1	–	–	9.6	50	–	–	–	–
CCCN(CCC)C(=O)c1cccc(C(=O)N[C@@H](Cc2ccccc2)[C@H](O)CNCCCc2ccccc2)c1	–	–	43	126	–	–	–	–
CCCN(CCC)Cc1ccc(Nc2ccc(C(=O)N[C@@H](Cc3ccccc3)[C@H](O)CN[C@H](C)c3ccccc3)cc2)cc1O	–	–	22	20	77	–	–	–
CCCN(CCC)C(=O)c1cccc(C(=O)N[C@@H](Cc2ccccc2)[C@H](O)CNC(C)(C)c2ccc(C#N)cc2)c1	–	–	55	188	–	–	–	–
CCCN(CCC)C(=O)c1cccc(C(=O)N[C@@H](Cc2ccccc2)[C@H](O)CNC(C)(C)c2ccccc2F)c1	–	–	21	142	–	–	–	–
CCCN(CCC)C(=O)c1cccc(C(=O)N[C@H](CCNC(C)C)Cc2ccccc2)c1	–	–	> 500	> 500	–	–	–	–
CCN(CC)Cc1cc(Nc2ccc(C(=O)N[C@@H](Cc3ccccc3)[C@H](O)CN[C@H](C)c3ccccc3)cc2)ccc1O	< 7.8	–	8.3	3.6	133	–	–	–
CCCN(CCC)C(=O)c1cccc(C(=O)N[C@@H](Cc2ccccc2)[C@H](O)CNC(C)(C)c2cccc(C#N)c2)c1	–	–	< 1.5	8.6	–	–	–	–
C[C@@H](NC[C@@H](O)[C@H](Cc1ccccc1)NC(=O)c1ccc(CN2CCCCC2)c(O)c1)c1ccccc1	–	–	4.9	5.9	–	–	< 7.8	7.8
CCCN(CCC)C(=O)c1cccc(C(=O)N[C@@H](Cc2ccccc2)[C@H](O)CNC2(c3ccccc3)CC2)c1	–	–	116	435	–	–	–	–
CCCN(CCC)C(=O)c1cccc(C(=O)N[C@@H](Cc2ccccc2)[C@H](O)CNC(C)(C)C)c1	–	–	24	66	–	–	–	–
CCN(CC)Cc1cc(Nc2ccc(C(=O)N[C@@H](Cc3ccccc3)[C@H](O)CNC3CCCC3)cc2)ccc1O	–	–	78	51	–	–	54	44
CCN(CC)Cc1cc(Nc2cccc(C(=O)N[C@@H](Cc3ccccc3)[C@H](O)CNC3CCCC3)c2)ccc1O	–	–	23	67	–	–	30	127
CCCNC(=O)c1cccc(C(=O)N[C@@H](Cc2ccccc2)[C@H](O)CN[C@H](C)c2ccccc2)c1	–	–	12	30	–	–	–	–
CCCN(CCC)C(=O)c1cccc(C(=O)N[C@@H](Cc2ccccc2)[C@H](O)CNC(C)(C)c2ccccc2)c1	–	–	7.6	40	–	–	–	–
CCCN(CCC)C(=O)c1cccc(C(=O)N[C@@H](Cc2ccccc2)[C@@H](O)CNCCCc2ccccc2)c1	–	–	> 500	> 500	–	–	–	–
CCCN(CCC)Cc1cc(CNC[C@@H](O)[C@H](Cc2ccccc2)NC(=O)c2ccc(Nc3ccnc(C)c3)cc2)ccc1O	–	–	158	80	–	–	149	93
CN1CCN(c2ccc(C(=O)N[C@@H](Cc3ccccc3)[C@H](O)CNCc3ccc(O)c(CN4CCCCC4)c3)cc2)CC1	102	–	120	57	158	–	36	28
